Data set [1] in a line: Displacement of [3H]-DTG from sigma-2 receptor in Dunkin Hartley guinea pig brain membrane after 120 mins by liquid scintillation counting analysis in presence of (+)-SKF10047. Also noted: species or system Cavia porcellus.
For data set [2], the target named is Sigma non-opioid intracellular receptor 1 (Cavia porcellus, UniProt Q60492). The data set can be described thus: Displacement of [3H]-(+)-pentazocine from sigma-1 receptor in Dunkin Hartley guinea pig brain membranes after 180 mins by liquid scintillation counting analysis. Also noted: species or system Membrane.
Chain of Sigma non-opioid intracellular receptor 1 (Q60492 whole entry): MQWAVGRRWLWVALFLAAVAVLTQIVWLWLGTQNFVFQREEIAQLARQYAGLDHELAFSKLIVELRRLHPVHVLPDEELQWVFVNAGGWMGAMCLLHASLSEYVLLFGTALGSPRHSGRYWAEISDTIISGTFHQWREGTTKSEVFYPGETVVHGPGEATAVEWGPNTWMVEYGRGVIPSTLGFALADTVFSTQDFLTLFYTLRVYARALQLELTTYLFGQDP
For another data set, the species on record is Cavia porcellus. Description: Selectivity ratio of Ki for Dunkin Hartley guinea pig brain sigma-2 receptor to Ki for Dunkin Hartley guinea pig brain sigma-1 receptor.
A short description of data set [3]: Acute toxicity in po dosed Kun Ming mouse after 24 hrs. Format: organism-based. As to conditions: in vivo.
Data set [4] relates to Mus musculus. The data set can be described thus: Antinociceptive activity in Kun Ming mouse pain model assessed as reduction in licking and biting time during phase-1 at 80 mg/kg, ip administered 15 mins prior to formalin challenge relative to vehicle-treated control. Format: functional. As to conditions: route intraperitoneal. The essentials:
(§1)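 Kun Ming mice (20 ± 2.0 g), 10–12 per group, given vehicle (30% PEG 400) or drug ip at 10 mL/kg 15 min before intraplantar formalin. Time spent licking or biting the injected paw scored at 0–5 min (phase I) and 15–45 min (phase II). Effect (%) = (LTV − LTD)/LTV × 100.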

In data set [5] the test system is Mus musculus. Description: Antinociceptive activity in Kun Ming mouse pain model assessed as reduction in licking and biting time during phase-2 at 80 mg/kg, ip administered 15 mins prior to formalin challenge relative to vehicle-treated control. The settings on record: route intraperitoneal. Format: functional. The essentials: as §1

Some results are limits rather than exact numbers.

`Cc1cc(OCCCN2C(C)(C)CCCC2(C)C)nc(-c2ccccc2)n1`: the Ki is more than 2 µM in data set [1] and 0.377 µM in data set [2].
For `Cc1nc(C2CC2)nc(OCCCN2CCCCC2)c1Cl`, the Ki in data set [1] was found to be 1.33 µM; in data set [2] it was 0.0395 µM. Moreover, the Ratio Ki in the data set filed under Cavia porcellus is 33.6.
In the same order, the values of `Cc1cc(OCCCN2CCCC2)nc(-c2ccccc2)n1` are 1.25 µM, 0.0136 µM and 92.1.
In the same order, the values of `Cc1nc(C)c(Cl)c(OCCCN2CCCCC2)n1` are 1.08 µM, 0.0588 µM and 18.4.
`Cc1nc(-c2ccccc2)nc(OCCCN2CCCC2)c1C`: the figures for the Ki in data set [1] and in data set [2] were 1.28 µM and 0.0114 µM, respectively. For the same molecule, in the data set listed under Cavia porcellus, the Ratio Ki is 112.
`CCc1cc(OCCCN2CCCCC2)nc(-c2ccccc2)n1`: the Ki was found to be 1.14 µM in data set [1] and 0.0205 µM in data set [2]. For the same molecule, the Ratio Ki in the data set listed under Cavia porcellus is 55.6.
As to `c1ccc(-c2nc(OCCCN3CCCCC3)cc(C3CC3)n2)cc1`, the Ki in data set [1] is more than 2 µM; in data set [2], 0.253 µM.
In the same order, the values of `c1ccc(-c2cc(OCCCN3CCCCC3)nc(-c3ccccc3)n2)cc1` are more than 2 µM and 0.966 µM.
On to `Cc1cc(OCCCN2CCN(c3ccccc3)CC2)nc(-c2ccccc2)n1`, for which the Ki in data set [1] and in data set [2] was more than 2 µM in each case.
Turning to `Cc1cc(OCCCN(C)C)nc(-c2ccccc2)n1`, the Ki was more than 2 µM in data set [1] and 0.0823 µM in data set [2].
Taken in the same sequence, the figures for `c1ccc(-c2cc(OCCCN3CCCC3)nc(-c3ccccc3)n2)cc1` were more than 2 µM and 0.735 µM.
In the case of `FC(F)(F)c1cc(OCCCN2CCCC2)nc(-c2ccccc2)n1`, the Ki came to 1.33 µM in data set [1] and 0.0276 µM in data set [2]. Further, in the data set listed under Cavia porcellus, the Ratio Ki turned out to be 48.
On to `Cc1cc(OCCCCN2CCOCC2)nc(-c2ccccc2)n1`, for which the results for the Ki in data set [1] and in data set [2] were 1.07 µM and 0.0952 µM, respectively. The Ratio Ki in the data set filed under Cavia porcellus came to 11.2.
In the same order, the values of `Cc1cc(OCCCN2CCCCC2)nc(-c2ccccc2)n1` are 1.05 µM, 0.0118 µM and 89.1.
Turning to `Cc1nc(-c2ccccc2)nc(OCCCN2CCCC2)c1F`, the Ki in data set [1] stood at 1.19 µM; in data set [2], 0.00351 µM. The Ratio Ki in the data set listed under Cavia porcellus was determined as 340.
Take `Cc1nc(-c2ccccc2)nc(OCCCN2CCCCC2)c1F`: the figures for the Ki in data set [1] and in data set [2] were 1.36 µM and 0.00375 µM, respectively. The Ratio Ki in the data set listed under Cavia porcellus is 363.
As to `COc1cc(OCCCN2CCCCC2)nc(-c2ccccc2)n1`, the Ki in data set [1] worked out at 0.892 µM; in data set [2], 0.0193 µM. Also, the Ratio Ki in the data set filed under Cavia porcellus amounted to 46.2.
For `Cc1nc(-c2ccccc2)nc(OCCCN2CCCCC2)c1Cl`, the Ki amounted to 1.65 µM in data set [1] and 0.00233 µM in data set [2]. In addition, in data set [3], the LD50 at 24 h turned out to be 440 mg/kg.
For the molecule `Cc1cc(OCCOCCN2CCOCC2)nc(-c2ccccc2)n1`, the Ki in data set [1] was 1.92 µM; in data set [2], 0.422 µM. In addition, the Ratio Ki in the data set filed under Cavia porcellus was 4.6.
With `CCN1CCN(CCCOc2cc(C)nc(-c3ccccc3)n2)CC1`, the results for the Ki in data set [1] and in data set [2] were 1.18 µM and 0.0306 µM, respectively. The Ratio Ki in the data set filed under Cavia porcellus was 38.5.
Regarding `c1ccc(-c2nc(OCCCN3CCCC3)cc(C3CC3)n2)cc1`, the Ki in data set [1] was more than 2 µM; in data set [2] it was 0.278 µM.
For the molecule `CCN(CC)CCCOc1cc(C)nc(-c2ccccc2)n1`, the Ki in data set [1] stood at 1.32 µM; in data set [2], 0.0471 µM. Further, in the data set filed under Cavia porcellus, the Ratio Ki was 28.
Taken in the same sequence, the figures for `Cc1cc(OCCCN2CC(C)CC(C)C2)nc(-c2ccccc2)n1` (centres undefined) were 1.66 µM, 0.0302 µM and 55.
Turning to `Cc1cc(OCCCN2CCCN(C)CC2)nc(-c2ccccc2)n1`, the figures for the Ki in data set [1] and in data set [2] were 1.29 µM and 0.0187 µM, respectively. Also, in the data set listed under Cavia porcellus, the Ratio Ki is 69.2.
Taken in the same sequence, the figures for `Cc1cc(OCCCN2CCOCC2)nc(-c2ccccc2)n1` were 0.949 µM, 0.0363 µM and 26.1.
On to `COc1cc(OCCCN2CCCC2)nc(-c2ccccc2)n1`, for which the Ki in data set [1] is 0.892 µM; in data set [2] it was 0.0193 µM. The Ratio Ki in the data set listed under Cavia porcellus amounted to 46.2.
Regarding `Cc1nc(-c2ccc(C(F)(F)F)cc2)nc(OCCCN2CCCCC2)c1Cl`, the Ki worked out at 1.78 µM in data set [1] and 0.00442 µM in data set [2]. This molecule returned an LD50 at 24 h in data set [3] of 377 mg/kg.
`Cc1cc(OCCN2CCOCC2)nn1-c1ccc2ccccc2c1`: the Time stood at 10.65 s with Mus musculus [4] and 33.16 s in the data set with Mus musculus [5].
As to `Cc1ccc(-c2nc(C)c(Cl)c(OCCCN3CCCCC3)n2)cc1`, the Ki in data set [1] was 1.55 µM; in data set [2] it was 0.00196 µM. This molecule yielded an LD50 at 24 h in data set [3] of 1680 mg/kg.
As for `Cc1cc(OCC(O)CN2CCOCC2)nc(-c2ccccc2)n1` (centres undefined), the Ki in data set [1] is 1.64 µM; in data set [2], 0.486 µM. In the data set filed under Cavia porcellus, the Ratio Ki was determined as 3.4.
As to `Cc1cc(OCCCN2CCC(O)CC2)nc(-c2ccccc2)n1`, the Ki amounted to 1.76 µM in data set [1] and 0.462 µM in data set [2]. Moreover, the Ratio Ki in the data set listed under Cavia porcellus came to 3.8.
For the molecule `Cc1nc(-c2ccc(F)cc2)nc(OCCCN2CCCCC2)c1Cl`, the figures for the Ki in data set [1] and in data set [2] were 1.33 µM and 0.00114 µM, respectively. The LD50 at 24 h in data set [3] came to 884 mg/kg.
With `Cc1nc(-c2ccc3ccccc3c2)nc(OCCCN2CCCCC2)c1Cl`, the results for the Ki in data set [1] and in data set [2] were more than 2 µM and 0.102 µM, respectively.
Consider `Cc1cc(OCCCN2CCNCC2)nc(-c2ccccc2)n1`, for which the Ki amounted to 1.21 µM in data set [1] and 0.151 µM in data set [2]. Moreover, in the data set listed under Cavia porcellus, the Ratio Ki came to 8.
In the case of `CCCc1cc(OCCCN2CCCCC2)nc(-c2ccccc2)n1`, the results for the Ki in data set [1] and in data set [2] were 1.46 µM and 0.0349 µM, respectively. The Ratio Ki in the data set filed under Cavia porcellus is 41.7.
With `COc1ccc(-c2nc(C)c(Cl)c(OCCCN3CCCCC3)n2)cc1`, in data set [1], the Ki amounted to 1.29 µM. Further, the Ratio Ki in the data set filed under Cavia porcellus turned out to be 332.
For `CCCc1cc(OCCCN2CCCC2)nc(-c2ccccc2)n1`, the Ki in data set [1] stood at 1.4 µM; in data set [2], 0.0389 µM. Further, the Ratio Ki in the data set filed under Cavia porcellus was found to be 35.8.
Regarding `Cc1ncnc(OCCCN2CCCCC2)c1Cl`, the Ki in data set [1] was 1.1 µM; in data set [2], 0.187 µM. Besides, the Ratio Ki in the data set listed under Cavia porcellus was 5.9.
In the same order, the values of `Cc1cc(OCCCN2CCN(C)CC2)nc(-c2ccccc2)n1` are 1.32 µM, 0.0227 µM and 58.3.
In the same order, the values of `Cc1cc(OC/C=C/CN2CCOCC2)nc(-c2ccccc2)n1` are 1.45 µM, 0.116 µM and 12.5.
In the case of `Cc1cc(OCCN2CCOCC2)nc(-c2ccccc2)n1`, the Ki in data set [1] and in data set [2] was more than 2 µM throughout.
As to `Cc1cc(OCCCCCCN2CCOCC2)nc(-c2ccccc2)n1`, the Ki in data set [1] and in data set [2] was more than 2 µM throughout.
For `Cc1cc(OCCCCCN2CCOCC2)nc(-c2ccccc2)n1`, the Ki was more than 2 µM in data set [1] and 0.389 µM in data set [2].
Turning to `Cc1nc(-c2ccccc2)nc(OCCCN2CCCCC2)c1C`, the Ki in data set [1] came out at 1.22 µM; in data set [2], 0.00951 µM. The Ratio Ki in the data set listed under Cavia porcellus came out at 128.
As for `Cc1cc(OCCCN2CCN(C(=O)OC(C)(C)C)CC2)nc(-c2ccccc2)n1`, the Ki in data set [1] and in data set [2] was more than 2 µM each time.
Turning to `CC(C)c1cc(OCCCN2CCCCC2)nc(-c2ccccc2)n1`, the Ki amounted to 1.84 µM in data set [1] and 0.188 µM in data set [2]. Also, the Ratio Ki in the data set filed under Cavia porcellus was determined as 9.7.
As to `Cc1cc(OCCCN2CCC(=O)CC2)nc(-c2ccccc2)n1`, the Ki in data set [1] worked out at 1.49 µM; in data set [2] it was 0.319 µM. For the same molecule, in the data set listed under Cavia porcellus, the Ratio Ki was determined as 4.7.
As for `CC(C)c1cc(OCCCN2CCCC2)nc(-c2ccccc2)n1`, the Ki in data set [1] amounted to 1.09 µM; in data set [2] it was 0.218 µM. Besides, the Ratio Ki in the data set filed under Cavia porcellus amounted to 5.
Taken in the same sequence, the figures for `CCc1cc(OCCCN2CCCC2)nc(-c2ccccc2)n1` were 1.43 µM, 0.0224 µM and 63.8.
As for `CCCN(CCC)CCCOc1cc(C)nc(-c2ccccc2)n1`, the Ki in data set [1] came to 1.07 µM; in data set [2] it was 0.0388 µM. Moreover, the Ratio Ki in the data set filed under Cavia porcellus came out at 27.5.
Take `Cc1nc(-c2ccccc2)nc(OCCCN2CCCC2)c1Cl`: the Ki in data set [1] was found to be 1.68 µM; in data set [2] it was 0.00402 µM. Also, the median lethal dose (LD50) at 24 h in data set [3] is more than 2000 mg/kg.
For `FC(F)(F)c1cc(OCCCN2CCCCC2)nc(-c2ccccc2)n1`, the Ki came to 1.33 µM in data set [1] and 0.0276 µM in data set [2]. Also, the Ratio Ki in the data set listed under Cavia porcellus is 48.
With `Cc1cc(OCCCN2CCC(C)CC2)nc(-c2ccccc2)n1`, the Ki in data set [1] stood at 1.42 µM; in data set [2], 0.0167 µM. Further, the Ratio Ki in the data set listed under Cavia porcellus was 84.7.
For the molecule `Cc1nc(-c2ccc(F)c(F)c2)nc(OCCCN2CCCCC2)c1Cl`, the Ki in data set [1] stood at 0.943 µM; in data set [2] it was 0.00097 µM.
Regarding `Cc1nc(-c2ccc(Cl)c(Cl)c2)nc(OCCCN2CCCCC2)c1Cl`, the Ki in data set [1] is more than 2 µM; in data set [2], 0.0898 µM.

The values are drawn from ChEMBL document CHEMBL3351343, “Synthesis and biological evaluation of novel sigma-1 receptor antagonists based on pyrimidine scaffold as agents for treating neuropathic pain” (J Med Chem, 2014).
